Values after ≈ are worked out from the molar mass of the structure shown. Active and inactive are the calls of the source. The calls are words filed in the database; no cut-off is given here.
Key:
DU-4475 = assay: Cytotoxicity against human DU4475 cells after 72 hrs by MTS assay; format: functional, cell-based; conditions: DU-4475, 72 h
MDA-MB-468 = assay: Cytotoxicity against human MDA-MB-468 cells after 72 hrs by MTS assay; format: functional, cell-based; conditions: MDA-MB-468, 72 h
PC-3 = assay: Cytotoxicity against human PC3 cells after 72 hrs by MTS assay; format: functional, cell-based; conditions: PC-3, 72 h
[1] = Cytotoxicity against human LNCaP-FGC cells after 72 hrs by MTS assay; format: functional, cell-based; conditions: LNCaP-Clone-FGC
HCT-116 = assay: Cytotoxicity against human HCT116 cells after 72 hrs by MTS assay; format: functional, cell-based; conditions: HCT-116, 72 h
MDA-MB-231 = assay: Cytotoxicity against human MDA-MB-231 cells after 72 hrs by MTS assay; format: functional, cell-based; conditions: MDA-MB-231, 72 h
DU-145 = assay: Cytotoxicity against human DU145 cells after 72 hrs by MTS assay; format: functional, cell-based; conditions: DU-145, 72 h
BT-549 = assay: Cytotoxicity against human BT549 cells after 72 hrs by MTS assay; format: functional, cell-based; conditions: BT-549, 72 h
A549 = assay: Cytotoxicity against human A549 cells after 72 hrs by MTS assay; format: functional, cell-based; conditions: A549, 72 h
[2] = Cytotoxicity against human A2780DDP cells after 72 hrs by MTS assay; format: functional, cell-based
CCRF-CEM = assay: Cytotoxicity against human CCRF-CEM cells after 72 hrs by MTS assay; format: functional, cell-based
Homo sapiens [3] = species: Homo sapiens; assay: Induction of apoptosis in human A2780DDP cells assessed as PARP cleavage at 10 uM after 48 hrs by flow cytometry; format: functional, cell-based
Homo sapiens [4] = species: Homo sapiens; assay: Induction of apoptosis in human A2780DDP cells assessed as PARP cleavage at 10 uM after 24 hrs by flow cytometry; format: functional, cell-based
Procedure, shortened: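 A2780/DDP-S ovarian cancer cells were exposed at 1.0, 3.0 and 10 µM for 24 or 48 h. Apoptosis was scored by flow cytometry as the presence of cleaved PARP, a marker of caspase activation.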

[5] = Cell cycle arrest in human A2780DDP cells at 10 uM after 24 hrs using propidium iodine staining by flow cytometry; format: functional, cell-based
Procedure, shortened: (§1)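 A2780/DDP-S ovarian cancer cells were treated at 1.0, 3.0 and 10 µM for 24 or 48 h. DNA was stained with propidium iodide and cell-cycle distribution was analysed by flow cytometry.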

Enterococcus faecium = assay: Antibacterial activity against vancomycin-resistant Enterococcus faecium ATCC 700221; format: functional
Candida albicans = assay: Antifungal activity against amphotericin-resistant Candida albicans ATCC 90873; format: functional
[6] = system: Mycobacterium tuberculosis; assay: Antimicrobial activity against Mycobacterium tuberculosis H37Rv by microplate alamar blue assay; format: functional, organism-based
Procedure, shortened: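 M. tuberculosis H37Rv (ATCC 27294) tested by microplate alamar blue assay.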

Plasmodium falciparum = assay: Antimalarial activity against Plasmodium falciparum; format: functional, organism-based
Procedure, shortened: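 Parasite proliferation was read out with a SYBR Green-based assay.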

[7] = Cell cycle arrest in human A2780DDP cells at 10 uM after 48 hrs using propidium iodine staining by flow cytometry; format: functional, cell-based; procedure, shortened: as §1
Staphylococcus aureus = assay: Antibacterial activity against methicillin-resistant Staphylococcus aureus ATCC 33591; format: functional

| Compound | IC50 (DU-4475) [µM] | IC50 (MDA-MB-468) [µM] | IC50 (PC-3) [µM] | IC50 [1] [µM] | IC50 (HCT-116) [µM] | IC50 (MDA-MB-231) [µM] | IC50 (DU-145) [µM] | IC50 (BT-549) [µM] | IC50 (A549) [µM] | IC50 [2] [µM] | IC50 (CCRF-CEM) [µM] | Activity (Homo sapiens [3]) | Activity (Homo sapiens [4]) | Activity [5] | Activity (Enterococcus faecium) [µg/mL] | MIC (Candida albicans) [µg/mL] | IC50 [6] [µM] | IC50 (Plasmodium falciparum) [µM] | Activity [7] | Activity (Staphylococcus aureus) [µg/mL] |
| --- | --- | --- | --- | --- | --- | --- | --- | --- | --- | --- | --- | --- | --- | --- | --- | --- | --- | --- | --- | --- |
| CC(=O)N[C@H]1[C@H](OC[C@]23CC[C@H](O)C=C2CC[C@@H]2[C@@H]3CC[C@]3(C)[C@@H]([C@H](C)CCCC(C)C)CC[C@@H]23)O[C@H](CO)[C@@H](O)[C@@H]1O | 6.12 | 7.13 | 9.61 | 21.4 | > 25 | 10.2 | > 25 | 10.1 | > 25 | 8.98 | 10.7 |  |  |  |  |  |  |  |  |  |
| CC(C)CCC[C@@H](C)[C@H]1CC[C@H]2[C@@H]3CCC4=CC(=O)CC[C@]4(CO[C@@H]4O[C@H](CO)[C@@H](O)[C@H](O)[C@H]4O)[C@H]3CC[C@]12C | 1.29 | 0.86 | 3.44 | 3.4 | 3.13 | 1.27 | 1.31 | 1.26 | 0.93 | 1.39 | 1.97 | inactive | inactive | inactive | 6.3 | 25 (≈ 44.4 µM) | > 40 | > 40 | inactive |  |
| CC(C)CCC[C@@H](C)[C@H]1CC[C@H]2[C@@H]3CCC4=CC(=O)CC[C@]4(CO)[C@H]3CC[C@]12C | 1 | 3.99 | 1.96 | 15.6 | 20.9 | 22.3 | 5.05 |  |  |  |  |  |  |  |  |  |  |  |  |  |
| CC(=O)N[C@H]1[C@H](OC[C@]23CCC(=O)C=C2CC[C@@H]2[C@@H]3CC[C@]3(C)[C@@H]([C@H](C)CCCC(C)C)CC[C@@H]23)O[C@H](CO)[C@@H](O)[C@@H]1O | 2.44 | 0.71 | 2.4 | 1.48 | 2.23 | 1.01 | 1.35 | 1.24 | 0.97 | 1.35 | 1.45 | inactive |  | inactive | 12.5 | 25 (≈ 41.4 µM) | > 40 | > 40 | inactive | 3.1 |
| CC(C)CCC[C@@H](C)[C@H]1CC[C@H]2[C@@H]3CCC4=C[C@@H](O)CC[C@]4(C)[C@H]3CC[C@]12C | > 25 | > 25 | > 25 | > 25 | > 25 | > 25 | > 25 |  |  |  |  |  |  |  |  |  |  |  |  |  |
| CC(C)CCC[C@@H](C)[C@H]1CC[C@H]2[C@@H]3CCC4=CC(=O)CC[C@]4(C)[C@H]3CC[C@]12C [4-CHOLESTEN 3-ONE] | 6.74 | 6.09 | > 25 | 5.96 | 9.58 | 13.5 | 20.3 |  |  |  |  |  |  |  |  |  |  |  |  |  |
| CC(C)CCC[C@@H](C)[C@H]1CC[C@H]2[C@@H]3CCC4=C[C@@H](O)CC[C@]4(CO[C@@H]4O[C@H](CO)[C@@H](O)[C@H](O)[C@H]4O)[C@H]3CC[C@]12C | 6.09 | 6.69 | > 25 | 24.2 | > 25 | 16.9 | > 25 | 11.9 | > 25 | > 25 | 9.82 |  |  |  |  |  |  |  |  |  |
